Assay results pooled from the literature.
Organism: Escherichia coli
Effect on: microbial growth

| Structure (SMILES) | test | system | conditions | MIC |
| --- | --- | --- | --- | --- |
| CC1=NN(CNc2ccccc2[N+](=O)[O-])C(=O)C1=NNn1c(-c2ccccc2)nc2ccccc2c1=O | broth dilution |  | 24 h | 50.4 µM |
| Cc1ccc(C)n1-c1ccc(-c2nnc(-c3cccc([N+](=O)[O-])c3)[nH]2)cc1 | broth dilution | ATCC10536 | 18 h | 250 µg/mL |
| COc1c(C)c(OC)c2c(c1C)OC(c1ccccc1)CC2=O (centres unmarked) | broth dilution | ATCC25922 |  | 5000 µg/mL |
| CC(C)Oc1c(NC(=O)c2ccc(NC(=O)[C@H](CC(N)=O)NC(=O)c3ccc(NC(=O)c4ccc5c(c4)COC5=O)cc3)cc2)ccc(C(=O)Nc2ccc(C(=O)O)cc2)c1O |  | DSM1116 |  | ≤ 0.03 µg/mL |
| O=C(CCCCCC[P+](c1ccccc1)(c1ccccc1)c1ccccc1)Nc1ccc(O)c(O)c1.[Br-] | broth dilution | ATCC25922 | 18 h | > 32 µg/mL |
| N=C(N)c1ccc(OCCCCCOc2ccc(C(=N)N)cc2)cc1 | broth dilution | BW25113 |  | 200 µg/mL |
| Clc1ccccc1NCc1ccc(Oc2ccccn2)cc1 |  |  |  | > 25 µg/mL |
| CC(C)Oc1c(NC(=O)c2ccc(NC(=O)[C@H](CC(N)=O)NC(=O)c3ccc(NC(=O)c4cc(C#N)cn4C)cc3)cc2)ccc(C(=O)Nc2ccc(C(=O)O)cc2)c1O |  | DSM1116 |  | ≤ 0.03 µg/mL |
| COc1ccc(-c2nc3ccccc3[nH]2)cc1O | broth dilution | ATCC25922 |  | 256 µg/mL |
| N=C(N)c1ccc(OCCCCCCCCCOc2ccc(C(=N)N)cc2)cc1 | broth dilution | BW25113 |  | > 25 µg/mL |
| CC(NCCCNC(=O)c1ccc(Cl)s1)c1cc2cc(Br)ccc2[nH]1 (centres unmarked) | broth dilution | ATCC25922 |  | 32 µg/mL |
| CNC(C)C1CCC(N)C(OC2C(N)CC(N)C(OC3OCC(C)(O)C(NC)C3O)C2O)O1 (centres unmarked) | broth dilution | K12, K12 | pH 7 | 0.25 µg/mL |
| Cc1ccc2nc(-c3cccnc3)[nH]c2c1 | broth dilution | ATCC25922 |  | 128 µg/mL |
| Cc1cccc2nc(-c3ccc([N+](=O)[O-])o3)[nH]c12 | broth dilution | ATTC25922 |  | 4 µg/mL |
| O=C1NN=C(N=Cc2ccc(O)cc2O)C1=NNn1c(-c2ccccc2)nc2ccccc2c1=O | broth dilution |  | 24 h | 53.5 µM |
| O=C(CCc1cc(O)c(O)c(O)c1)NCCCCCCCC[P+](c1ccccc1)(c1ccccc1)c1ccccc1.[Br-] | broth dilution | ATCC25922 | 18 h | > 32 µg/mL |
| N=C(N)c1ccc(OCCC(CCOc2ccc(C(=N)N)cc2)c2ccccc2)cc1 (centres unmarked) | broth dilution | BW25113 |  | > 200 µg/mL |
| Fc1ccccc1NCc1ccc(Oc2ccccn2)cc1 |  |  |  | > 25 µg/mL |
| N=C(N)c1ccc(OCc2ccc(Br)cc2COc2ccc(C(=N)N)cc2)cc1 | broth dilution | W3110 |  | 200 µg/mL |
| CC(C)Oc1c(N)ccc(C(=O)Nc2ccc(C(=O)N[C@@H](CC(N)=O)C(=O)Nc3ccc(C(=O)Nc4ccc(C(=O)Nc5ccc(C(=O)O)cc5)c(O)c4OC(C)C)cc3)cc2)c1O |  | DSM1116 |  | 2 µg/mL |
| Cc1ccc2nc(-c3ccc([N+](=O)[O-])cc3)n(Cc3ccccc3Cl)c2c1 | broth dilution | ATCC25922 |  | 32 µg/mL |
| COc1cccc(NCc2ccc(Oc3ccccn3)cc2)c1 |  |  |  | > 50 µg/mL |
| C[C@H](CCC(=O)NCCCNCCCCNCCCN)[C@H]1CC[C@H]2[C@@H]3CC[C@@H]4C[C@H](O)CC[C@]4(C)[C@H]3CC[C@]12C | broth dilution | MG1655 | 20 h | 128 µg/mL |
| Cn1c(SCc2ccc(Cl)cc2)nnc1-c1cncc(C#Cc2ccccc2)c1 |  |  |  | ≥ 20 µg/mL |
| N=C(N)c1cccc(OCc2ccc(COc3cccc(C(=N)N)c3)cc2)c1 |  | BW25113 |  | > 200 µg/mL |
| C[C@@H](O)[C@H]1C(=O)N2C(C(=O)O)=C(S[C@@H]3CN[C@H](C(=O)N(C)C)C3)[C@H](C)[C@H]12 | broth dilution |  | 24 h | 0.0312 µg/mL |
| COc1cccc(-c2nc3ccccc3[nH]2)c1 | broth dilution | ATCC25922 |  | 256 µg/mL |

| Structure (SMILES) | test | system | conditions | MIC |
| --- | --- | --- | --- | --- |
| CC(C)Oc1c(NC(=O)c2ccc(NC(=O)[C@H](CC(N)=O)NC(=O)c3cccc(-c4cccc(C#N)c4)c3)cc2)ccc(C(=O)Nc2ccc(C(=O)O)cc2)c1O |  | DSM1116 |  | > 64 µg/mL |
| C=CCn1c(-c2ccc(Cl)cc2)nc2ccc(C)cc21 | broth dilution | ATCC25922 |  | 256 µg/mL |
| CC(=O)Nc1ccc(C(=O)Nc2ccc(C(=O)N[C@@H](CC(N)=O)C(=O)Nc3ccc(C(=O)Nc4ccc(C(=O)Nc5ccc(C(=O)O)cc5)c(O)c4OC(C)C)cc3)cc2)cc1 |  | DSM1116 |  | 16 µg/mL |
| O=[N+]([O-])c1ccc(O)c2ncccc12 | broth dilution | ATCC25922 |  | 2 µg/mL |
| N=C(N)c1cccc(OCCCCCOc2cccc(C(=N)N)c2)c1 | broth dilution | BW25113 |  | > 200 µg/mL |
| CCn1cc(C(=O)O)c(=O)c2cc(F)c(N3CCNCC3)cc21 | broth dilution | ATCC 8739, ATCC8739 |  | 1 µM |
| NC1CCCCc2c1[nH]c1ccc(Cl)c(Cl)c21 (centres unmarked) | broth dilution | ATCC25922 |  | 16 µg/mL |
| CC(C)Oc1c(NC(=O)c2ccc(NC(=O)[C@H](CC(N)=O)NC(=O)c3ccc(NC(=O)c4ccc([N+](=O)[O-])c5cccnc45)cc3)cc2)ccc(C(=O)Nc2ccc(C(=O)O)cc2)c1O |  | DSM1116 |  | 0.25 µg/mL |
| COc1c(C)c(OC(C)=O)c(C)c(O)c1C(=O)/C=C/c1ccccc1 | broth dilution | ATCC25922 |  | 5000 µg/mL |
| Cc1c(CN(C)C(=O)/C=C/c2cnc3c(c2)CC(NC(=O)OC(C)(C)C)C(=O)N3)oc2ccccc12 (centres unmarked) | broth dilution | MG1655 | clinical isolate | > 32 µg/mL |
| CC(C)Oc1c(NC(=O)c2ccc(NC(=O)[C@H](CC(N)=O)NC(=O)c3ccc(NC(=O)c4ccc(NC(=O)c5ccc([N+](=O)[O-])cc5)cc4)cc3)cc2)ccc(C(=O)Nc2ccc(C(=O)O)cc2)c1O |  | DSM1116 |  | 0.5 µg/mL |
| N=C(N)c1ccc(OCc2ccccc2COc2ccc(C(=N)N)cc2)cc1 |  | BW25113 |  | > 200 µg/mL |
| Cc1cc(=O)[nH]n1C(=O)c1ccc(-n2c(C)ccc2C)cc1 | broth dilution | ATCC10536 | 18 h | 250 µg/mL |
| CN(C)c1ccc(-c2nc3ccccc3[nH]2)cc1 | broth dilution | ATCC25922 |  | 64 µg/mL |
| CCCCCCC/C=C/C(=O)N1C(=O)/C(=C(/C)O)C(=O)C1CO (centres unmarked) |  | K12, K12 |  | > 200 µg/mL |
| Cc1ccc2nc(-c3cccc([N+](=O)[O-])c3)[nH]c2c1 | broth dilution | ATCC25922 |  | 256 µg/mL |
| C[C@H]1COc2c(N3CCN(C)CC3)c(F)cc3c(=O)c(C(=O)O)cn1c23 | agar dilution | ATCC25 |  | ≤ 0.03 µg/mL |
| Cc1ccc(C)n1-c1ccc(-c2nnc(-c3ccc(O)cc3)[nH]2)cc1 | broth dilution | ATCC10536 | 18 h | 250 µg/mL |
| CC(C)Oc1c(NC(=O)c2ccc(NC(=O)[C@H](CC(N)=O)NC(=O)c3ccc(NC(=O)c4ccc(NC(N)=O)cc4)cc3)cc2)ccc(C(=O)Nc2ccc(C(=O)O)cc2)c1O |  | DSM1116 |  | 0.5 µg/mL |
| CCCCCCC/C=C/C(=O)N1C(=O)/C(=C(\O)c2ccncc2)C(=O)C1CC(C)C (centres unmarked) |  | K12, K12 |  | > 200 µg/mL |
| N=C(N)c1ccc(OCCCCCCCCOc2ccc(C(=N)N)cc2)cc1 | broth dilution | BW25113 |  | > 25 µg/mL |
| CNc1cccc2cc(C(=O)Nc3ccc(C(=O)O)cc3)c(=O)[nH]c12 | broth dilution | ATCC25922 |  | 64 µg/mL |
| Cc1ccc2nc(-c3ccc(Cl)c(Cl)c3)n(Cc3ccccc3)c2c1 | broth dilution | ATCC25922 |  | 32 µg/mL |
| O=C(Nc1ccc(F)c(Cl)c1)c1cc(Cl)ccc1O | broth dilution | ATCC25922 |  | > 64 µg/mL |
| COc1c(C)c(OS(=O)(=O)c2ccc3ccccc3c2)c(C)c(OS(=O)(=O)c2ccc3ccccc3c2)c1C(=O)/C=C/c1ccccc1 | broth dilution | ATCC25922 |  | 5000 µg/mL |
| CCCCCCC/C=C/C(=O)N1C(=O)/C(=C(\O)C2CCNCC2)C(=O)C1CC(C)C (centres unmarked) |  | K12, K12 |  | 25 µg/mL |
